Cl transport mod: modulators of human KCC2 chloride dependent transport. Q9H2X9. KCC2 cells, thallium flux FluoZin-2 fluorescence. B-score of Tl+ flux slope (higher = more flux/activation; lower = inhibition) at 10 µM. 190,000 compounds, 2.2% hits;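 active = thallium flux slope and its plate-corrected score both differing from the plate sample mean at a set confidence after two filtering rounds, in either direction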;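 note: slope of fluorescence scaled to starting intensity during 10 to 20 s after thallium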
STAT1 blocker: STAT1 signaling inhibition | NIH 3T3 STAT1-luciferase reporter, IFN-gamma, luminescence | 200,000 compounds, 0.35% hits | inhibition, % at 5.5 µM | AID 920;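 active = inhibition above a set limit, the mean inhibition across all tested compounds plus 3 SD, cut at about 34% in these data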
STAT3 act: increases IL-6 driven STAT3 reporter signal; U3A cells, IL-6 STAT3-luciferase reporter, luminescence; 100% = signal with IL-6 EC80 alone; activation (% of control), % at 5.6 µM; 190,000 compounds, 0.91% hits;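 active = activation above the screen-wide mean of compound activation plus 3 SD, cut at about 130% in these data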
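Material: STAT1-lacking human U3A cells, STAT3 luciferase reporter | Benchmarks: IL-6-only wells as 100% reference | Probe or stimulus: IL-6 (33 ng/mL) | Timing: Compound 1 h, then IL-6 6 h at 37 °C | Detection: Luminescence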
STAT3 inh: inhibitors of IL-6 induced STAT3 signaling | 190,000 compounds, 0.89% hits | U3A cells, IL-6 STAT3-luciferase reporter, luminescence; host cell line lacks STAT1 | AID 862 | inhibition, % at 5.5 µM;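 active = inhibition above the mean inhibition across all screened compounds plus 3 SD, cut at about 44% in these data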
STAT1 act: STAT1 signaling activation; AID 932; 200,000 compounds, 2.6% hits; NIH 3T3 STAT1-luciferase reporter, IFN-gamma, luminescence; 100% = IFN-gamma alone, no compound; activation (% of control), % at 5.5 µM;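 active = activation above the screen-wide mean activation plus 3 SD, cut at about 130% in these data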
HSV replic up: HSV replication enhancement. 220,000 compounds, 0.005% hits. HSV replication augmentation in cells, fold increase. AID 1956. maximum fold increase; in the data active = maximum fold increase above about 1.5; inconclusive = no clear call, values can overlap the other calls; tested in PC3 cells
STAT1 activ conf: STAT1 activation, confirmation assay. shares compounds with STAT1 act. NIH 3T3 STAT1-luciferase reporter, IFN-gamma potentiation, luminescence; 100% = IFN-gamma EC80 alone, no compound. activation (% of control), % at 5.7 µM. 1,200 compounds, 97% hits;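 active = activation above a set limit carried over from the earlier primary STAT1 screen, cut at about 140% in these data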
NFkB act: NF-kappaB activation in STAT1 activator counter-screen. 1,200 compounds, 43% hits. AID 1306. HEK293T NF-kB luciferase reporter, TNF-alpha stimulated, luminescence; 100% = TNF-alpha with vehicle only. shares compounds with STAT1 act. activation (% of control), % at 5.7 µM;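 active = activation above the mean of solvent-only control wells plus 3 SD, set per campaign, cut at about 130% in these data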;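 note: TNF-alpha given at a submaximal dose yielding about 80% of full reporter signal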
STAT3 act STAT1c: human STAT3 activation in STAT1 activator counter-screen. shares compounds with STAT1 act. U3A cells STAT3-luciferase reporter, IL-6, luminescence; cells lack STAT1; 100 = IL-6 alone, no compound effect. activation (% of control), % at 5.7 µM. 1,200 compounds, 46% hits. AID 1316;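 active = activation above the solvent-only control well mean plus 3 SD, set per plate batch, cut at about 110% in these data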;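 note: higher means more STAT3 reporter activation so hits are non-selective activators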
A number is an active result; i = inactive; ? = inconclusive; nt = no result given. Most compounds without a hit are left out; they make up all but 5.5% or so of the library.

SMILES | Cl transport mod | STAT1 blocker | STAT3 act | STAT3 inh | STAT1 act | HSV replic up | STAT1 activ conf | NFkB act | STAT3 act STAT1c
CCOC(=O)c1cnc2c(-c3ccccc3)c(C)nn2c1N | nt | i | i | i | i | i | nt | nt | nt
O=C1C(C=Nc2ccccc2)=C(O)c2ccccc21 | nt | i | i | i | 163 | i | 244 | i | 126
COc1cc2c(C(=O)N3CCN(c4ccccc4F)CC3)cn(C)c(=O)c2cc1OC | i | i | i | i | i | i | nt | nt | nt
CCOc1ccc(N/C(C)=C\C(=O)c2ccc3c(c2)OCCO3)cc1 | i | i | i | i | 156 | i | 220 | 134 | i
O=C(/C=C/c1ccccc1)Nc1ccc(Cl)cn1 | i | i | i | i | 156 | i | 208 | i | i
Cc1ccn2c(c1)nc(=S)n2C(=O)c1ccccc1 | i | i | i | i | 283 | i | 518 | 185 | 138
O=C(Nc1ccncc1)c1ccc2c(c1)OCCO2 | i | i | i | i | i | i | nt | nt | nt
COc1ccc(NC(=O)c2nc3ccccc3s2)cc1 | i | i | i | i | 161 | nt | 232 | i | i
CCOc1cc(S(=O)(=O)NCc2cccs2)ccc1Cl | nt | i | i | i | i | i | nt | nt | nt
CN(C)c1ccc(/C=N/NC(=O)c2ccc(NC(=O)c3ccccc3)cc2)cc1 | i | nt | nt | nt | nt | i | nt | nt | nt
CC(=O)Nc1cccc(-c2csc(Nc3cc(C)ccn3)n2)c1 | nt | i | i | i | 152 | i | 174 | i | 115
CCOCCc1nnc(NC(=O)C(CC)c2ccccc2)s1 (centres undefined) | nt | i | i | i | i | i | nt | nt | nt
c1ccc(CSc2nnc(-c3cccs3)o2)cc1 | i | i | i | i | 158 | i | 179 | i | 116
O=C(Cc1nc2ccccc2[nH]c1=O)c1ccccc1 | i | i | i | i | 175 | ? | 196 | i | 155
COc1ccc(C(O)C(CC(=O)NCCCOC(C)C)C(=O)NCCCOC(C)C)cc1OC (centres undefined) | i | i | i | i | i | i | nt | nt | nt
C/C(Cc1ccccc1)=N\NC(=O)CNC(=O)c1ccc(Cl)cc1Cl | i | nt | nt | nt | nt | i | nt | nt | nt
Nc1cccc(C(=O)N/N=C/c2ccsc2)c1 | i | i | i | i | i | i | nt | nt | nt
Nc1ccc2oc(-c3ccccc3Cl)nc2c1 | i | i | i | i | 151 | i | 203 | i | i
CN(C)S(=O)(=O)c1cccc(NC(=O)Cn2cnc3ccccc3c2=O)c1 | i | i | i | i | i | i | nt | nt | nt
O=C(Cn1cnc2ccccc2c1=O)c1ccc(Cl)cc1 | i | i | i | i | 155 | i | 148 | i | i
COc1ccc2nc(NC(=O)Nc3ccccc3)sc2c1 | i | i | i | i | 205 | i | 280 | i | i
O=C(Cc1cccs1)Nc1ccc(NC(=O)c2ccco2)cc1 | i | i | i | i | i | i | nt | nt | nt
O=C(Nc1ccc2oc(-c3ccccc3)nc2c1)C1CCCO1 (centres undefined) | i | i | i | i | 155 | i | 182 | 134 | i
COc1ccc(-c2cc(=O)c3cc(OC)ccc3[nH]2)cc1 | i | i | i | i | 153 | i | 165 | i | i
Cc1ccc2c(c1)-c1nc3ccccc3cc1C2=NC1CCCCC1 | i | i | i | i | 172 | i | 201 | i | 123
SMILES | Cl transport mod | STAT1 blocker | STAT3 act | STAT3 inh | STAT1 act | HSV replic up | STAT1 activ conf | NFkB act | STAT3 act STAT1c
CC1CCc2nc(NC(=O)C3CCCO3)sc2C1 (centres undefined) | i | i | i | i | 161 | i | 189 | i | i
CCCC(=O)Nc1nc(-c2ccc3c(c2)OCCO3)cs1 | i | i | i | i | 158 | i | 181 | 143 | i
Cc1nc(NC(=O)c2csc3ccccc23)sc1C | i | i | i | i | 176 | i | 256 | 137 | 111
O=C(Nc1ccccc1)Oc1cccc(Br)c1 | i | nt | nt | nt | nt | i | nt | nt | nt
O=C(Nc1nc2ccccc2s1)C1CCCO1 (centres undefined) | i | i | i | i | 151 | i | 166 | i | i
Cc1cccnc1NC(=S)Nc1ccc(Br)cc1Cl | i | i | i | i | 154 | i | 198 | 143 | i
O=C(O)c1ccc(N=NN2CCCCCC2)cc1 | i | i | i | i | 157 | i | 166 | i | 120
O=C(N=Nc1c(O)n(Cc2ccccc2)c2ccccc12)c1ccc(O)cc1 | i | i | i | i | 161 | i | 217 | i | 118
Cc1ccc(OCC(=O)Nc2ccccc2[N+](=O)[O-])c(Br)c1 | i | i | i | i | 160 | i | 202 | 135 | i
O=C(Nc1ncc(Cc2cccc(C(F)(F)F)c2)s1)c1ccc(-c2cccc([N+](=O)[O-])c2)o1 | i | i | i | i | i | i | nt | nt | nt
COC(=O)c1cc2c(ccn2-c2ccc(F)cc2)n1Cc1ccc(C#N)cc1 | i | i | i | i | i | i | nt | nt | nt
COc1ccc(C2=NN(C(C#N)c3ccc(OC)cc3)C(c3ccccc3)C2)cc1 (centres undefined) | i | i | i | i | 172 | i | i | i | i
Nc1ccc(Oc2ccc3c(c2)C(=O)N(CC2CCCO2)C3=O)cc1 (centres undefined) | i | nt | nt | nt | nt | i | nt | nt | nt
N#CC(C#N)=c1ccc2c(c1)NC1(CCCCC1)N=2 | i | i | i | i | i | i | nt | nt | nt
COc1ccc(Cn2c(/C=C/c3ccccc3)nc3ccccc32)cc1 | i | i | i | i | 157 | i | 196 | 150 | 130
O=C(c1cn(-c2ccc(Cl)c(Cl)c2)nn1)C1CC1 | i | i | i | i | i | i | nt | nt | nt
CCCCNC(=O)c1ccc2c(=O)n(CCCOCC)c(=S)[nH]c2c1 | i | i | i | i | i | i | nt | nt | nt
O=C(Nc1nnc(C2CC2)s1)C1COc2ccccc2O1 (centres undefined) | i | i | i | i | i | i | nt | nt | nt
CCCCOC(=O)Nc1nc2ccccc2s1 | i | i | i | i | 153 | i | 213 | i | i
Clc1ccccc1Nc1nc(-c2cccnc2)cs1 | i | i | i | i | 168 | i | 226 | 134 | 111
CC1CCN(c2ncnc3c2cnn3-c2ccccc2)CC1 | nt | i | i | i | 154 | i | 246 | 136 | i
CC1CCCN(c2nc3nonc3nc2N2CCCC(C)C2)C1 (centres undefined) | i | i | i | i | i | i | nt | nt | nt
O=C(NN/C(=N/S(=O)(=O)c1ccc(Cl)cc1)c1ccccc1)c1ccc(O)cc1 | i | i | i | i | 152 | i | 154 | i | 111
CCc1ccc(OCC(=O)Nc2cccc3nsnc23)cc1 | i | i | i | i | i | i | nt | nt | nt
